Assays:
Thymidylate kinase = molecular target: T1, Thymidylate kinase (Homo sapiens, UniProt P23919); test: Inhibition of human thymidylate kinase using dTMP as substrate after 30 mins by fluorescence analysis
T1 sequence (P23919 whole entry): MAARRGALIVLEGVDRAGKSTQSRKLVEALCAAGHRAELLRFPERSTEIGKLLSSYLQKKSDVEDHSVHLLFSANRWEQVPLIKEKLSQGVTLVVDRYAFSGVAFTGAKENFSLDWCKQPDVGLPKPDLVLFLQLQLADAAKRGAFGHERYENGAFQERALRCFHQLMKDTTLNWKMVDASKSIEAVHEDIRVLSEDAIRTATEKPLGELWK

Pseudomonas aeruginosa [1] = test: Antibacterial activity against […], MexXY, MeyZ efflux pump- knock out Pseudomonas aeruginosa PAO280; type: functional
Pseudomonas aeruginosa [2] = test: Antibacterial activity against Pseudomonas aeruginosa PAO1; type: functional
[3] = Inhibition of Pseudomonas aeruginosa thymidylate kinase expressed in Escherichia coli BL21 (DE3) cells assessed as phosphorylation of dTMP to dTDP after 20 mins by spectrophotometric analysis
In short: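 PaTMK from pET15b in E. coli BL21 DE3, purified by HisTrap and Superdex 200, used at 40 nM. dTDP formation was coupled via PK/LDH/NDP kinase to NADH oxidation (A340) over 20 min at 25 °C.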

[4] = Selectivity ratio of IC50 for human thymidylate kinase to IC50 for Pseudomonas aeruginosa thymidylate kinase
In short: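 Compound tested at 0.39–200 μM. Reaction 2 min at room temperature, then ADP detection reagents 30 min. Fluorescence read at ex 485/em 535 nm, corrected using 5 μM ADP interference controls and no-enzyme controls. Result is the ratio against the PaTMK coupled-assay IC50.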

[5] = molecular target: T2, Thymidylate kinase (Homo sapiens) (UniProt P23919); test: Inhibition of human thymidylate kinase using dTMP as substrate at 200 uM after 30 mins by fluorescence analysis
T2 sequence (whole entry): T1 sequence (P23919 whole entry)
In short: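 Inhibitor range 0.39–200 μM. Reaction runs 2 min at room temperature, then ADP-detection reagents for 30 min. Read-out is fluorescence at ex 485/em 535 nm. Percent inhibition is corrected using no-enzyme and 5 μM ADP interference controls.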

BL21-DE3 = test: Ratio of dFTM IC50 to compound IC50 for Pseudomonas aeruginosa thymidylate kinase expressed in Escherichia coli BL21 (DE3) cells assessed as phosphorylation of TMP to dTDP after 20 mins by spectrophotometric analysis
In short: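 His-tagged P. aeruginosa TMK expressed in E. coli BL21(DE3) and purified (Ni affinity, gel filtration). TMK diluted in buffer; 40 nM enzyme. Coupled PK/LDH/NDP kinase read-out: 2 mM ATP, 54 μM TMP, 2 mM PEP, 0.22 mM NADH, 40 mM HEPES pH 8.0, 80 mM KCl, 1.6 mM MgCl2. A340 decrease followed 20 min at 25 °C. Twenty 1.67-fold dilutions from 200 or 100 μM final. Initial rates relative to EDTA and enzyme-alone controls. IC50 ratio versus reference inhibitor.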

| Compound | IC50 (Thymidylate kinase) [nM] | MIC (Pseudomonas aeruginosa [1]) [µg/mL] | MIC (Pseudomonas aeruginosa [2]) [µg/mL] | IC50 [3] [nM] | Ratio IC50 [4] | inhibition [5] [%] | Ratio IC50 (BL21-DE3) |
| --- | --- | --- | --- | --- | --- | --- | --- |
| Cn1c(=O)[nH]c2ncc(-c3cccc(C(=O)NCCCc4ccc(C(F)(F)F)cc4)c3)cc21 | 124000 | > 256 | > 256 | 160 | > 1000 | 55 |  |
| Cn1c(=O)[nH]c2ncc(-c3ccncc3)cc21 |  | > 256 | > 256 | 152000 |  |  |  |
| Cn1c(=O)[nH]c2ncc(-c3cccc(C(=O)NCCCN4CCOCC4)c3)cc21 |  | > 256 | > 256 | 5800 |  |  |  |
| Cn1c(=O)[nH]c2ncc(-c3cccc(CO)c3)cc21 |  | > 256 | > 256 | 37000 |  |  |  |
| Cn1c(=O)[nH]c2ncc(-c3cccc(C(N)=O)c3)cc21 | > 200000 | > 256 | > 256 |  |  | 12 | 60 |
| Cn1c(=O)[nH]c2ncc(-c3cccc(O)c3)cc21 |  | > 256 | > 256 | 11000 |  |  |  |
| Cl.Cn1c(=O)[nH]c2ncc(-c3cccc(C(=O)NCCN)c3)cc21 |  | > 256 | > 256 | 3200 |  |  |  |
| Cn1c(=O)[nH]c2ncc(-c3cccc(C(=O)NCCc4c[nH]cn4)c3)cc21 |  | > 256 | > 256 | 2300 |  |  |  |
| Cn1c(=O)[nH]c2ncc(-c3cccc(C(=O)NCc4ccccn4)c3)cc21 |  | > 256 | > 256 | 6200 |  |  |  |
| Cn1c(=O)[nH]c2ncc(-c3cccc(C(=O)NCC(N)=O)c3)cc21 |  | > 256 | > 256 | 880 |  |  |  |
| Cl.Cn1c(=O)[nH]c2ncc(-c3cccc(C(=O)NCCCc4cccc(CN)c4)c3)cc21 |  | > 256 | > 256 | 2200 |  |  |  |
| Cn1c(=O)[nH]c2ncc(-c3ccc(C(N)=O)cc3)cc21 |  | > 256 | > 256 | > 200000 |  |  |  |
| Cn1c(=O)[nH]c2ncc(-c3cccc(C(=O)NCCC(=O)O)c3)cc21 |  | > 256 | > 256 | 2600 |  |  |  |
| Cn1c(=O)[nH]c2ncc(-c3cccnc3)cc21 |  | > 256 | > 256 | 66000 |  |  |  |
| Cn1c(=O)[nH]c2ncc(-c3cccc(C(=O)NCCCC4CCCC4)c3)cc21 |  | > 256 | > 256 | 810 |  |  |  |
| Cn1c(=O)[nH]c2ncc(-c3cccc(C(=O)NCc4ccccc4)c3)cc21 |  | > 256 | > 256 | 1000 |  |  |  |
| Cn1c(=O)[nH]c2ncc(-c3cccc(C(=O)NCCCc4c[nH]c5ccccc45)c3)cc21 |  | > 256 | > 256 | 200 |  |  |  |
| Cn1c(=O)[nH]c2ncc(-c3cccc(C(=O)NCCO)c3)cc21 |  | > 256 | > 256 | 2600 |  |  |  |
| Cn1c(=O)[nH]c2ncc(-c3cccc(C(=O)NCC(=O)O)c3)cc21 |  | > 256 | > 256 | 880 |  |  |  |
| Cn1c(=O)[nH]c2ncc(-c3cccc(F)c3)cc21 |  | > 256 | > 256 | > 200000 |  |  |  |
| Cn1c(=O)[nH]c2ncc(-c3cccc(S(N)(=O)=O)c3)cc21 |  | > 256 | > 256 | > 200000 |  |  |  |
| Cn1c(=O)[nH]c2ncc(-c3cccc(C(=O)NCC(Cc4ccccc4)C(=O)O)c3)cc21 (racemic) |  | > 256 | > 256 | 250 |  |  |  |
| Cl.Cn1c(=O)[nH]c2ncc(-c3ccc(CN)cc3)cc21 |  | > 256 | > 256 | 4900 |  |  |  |
| COC(=O)c1ccccc1CCCNC(=O)c1cccc(-c2cnc3[nH]c(=O)n(C)c3c2)c1 |  | > 256 | > 256 | 370 |  |  |  |
| CNC(=O)c1cccc(-c2cnc3[nH]c(=O)n(C)c3c2)c1 |  | > 256 | > 256 | 2200 |  |  |  |
| Cn1c(=O)[nH]c2ncc(-c3cccc(C(=O)NCCCc4ccc(F)cc4)c3)cc21 | 123000 | > 256 | > 256 | 120 | > 1000 | 58 |  |

| Compound | IC50 (Thymidylate kinase) [nM] | MIC (Pseudomonas aeruginosa [1]) [µg/mL] | MIC (Pseudomonas aeruginosa [2]) [µg/mL] | IC50 [3] [nM] | Ratio IC50 [4] | inhibition [5] [%] | Ratio IC50 (BL21-DE3) |
| --- | --- | --- | --- | --- | --- | --- | --- |
| CN(C)C(=O)c1cccc(-c2cnc3[nH]c(=O)n(C)c3c2)c1 |  | > 256 | > 256 | 104000 |  |  |  |
| CC(=O)c1cccc(-c2cnc3[nH]c(=O)n(C)c3c2)c1 |  | > 256 | > 256 | 13000 |  |  |  |
| Cn1c(=O)[nH]c2ncc(-c3cccc(C#N)c3)cc21 |  | > 256 | > 256 | > 200000 |  |  |  |
| CC(NC(=O)c1cccc(-c2cnc3[nH]c(=O)n(C)c3c2)c1)C(=O)O (centres undefined) |  | > 256 | > 256 | 5000 |  |  |  |
| Cn1c(=O)[nH]c2ncc(-c3cccc(C(=O)NCCCc4c[nH]cn4)c3)cc21 |  | > 256 | > 256 | 990 |  |  |  |
| Cn1c(=O)[nH]c2ncc(-c3cccc(C(=O)NCCc4nc5ccccc5[nH]4)c3)cc21 |  | > 256 | > 256 | 3000 |  |  |  |
| Cn1c(=O)[nH]c2ncc(-c3cccc(C(=O)NCCc4ccccc4)c3)cc21 |  | > 256 | > 256 | 2900 |  |  |  |
| Cn1c(=O)[nH]c2ncc(-c3cccc(C(=O)NCCc4ccncc4)c3)cc21 |  | > 256 | > 256 | 2000 |  |  |  |
| Cn1c(=O)[nH]c2ncc(-c3cccc(C(=O)NCCCc4ccc(C(=O)O)cc4)c3)cc21 |  | > 256 | > 256 | 2700 |  |  |  |
| Cn1c(=O)[nH]c2ncc(-c3cccc(C(=O)NCCCc4ccccc4C(=O)O)c3)cc21 |  | > 256 | > 256 | 2000 |  |  |  |
| Cn1c(=O)[nH]c2ncc(-c3cccc(N)c3)cc21 |  | > 256 | > 256 | 63000 |  |  |  |
| Cn1c(=O)[nH]c2ncc(-c3cccc(C(=O)NCCCc4cccc(C(=O)O)c4)c3)cc21 |  | > 256 | > 256 | 2400 |  |  |  |
| Cn1c(=O)[nH]c2ncc(-c3cccc(C(=O)NCCS(=O)(=O)O)c3)cc21 |  | > 256 | > 256 | 1300 |  |  |  |
| Cn1c(=O)[nH]c2ncc(-c3ccc(O)cc3)cc21 |  | > 256 | > 256 | 21000 |  |  |  |
| CC(=O)Nc1cccc(-c2cnc3[nH]c(=O)n(C)c3c2)c1 |  | > 256 | > 256 | 3400 |  |  |  |
| Cn1c(=O)[nH]c2ncc(-c3cncnc3)cc21 |  | > 256 | > 256 | > 200000 |  |  |  |
| Cc1cn([C@H]2C[C@H](O)[C@@H](CF)O2)c(=O)[nH]c1=O |  | > 256 | > 256 |  |  |  |  |
| Cn1c(=O)[nH]c2ncc(-c3ccccc3)cc21 | > 200000 | > 256 | > 256 |  |  | 17 |  |
| Cn1c(=O)[nH]c2ncc(-c3cccc(C(=O)NC(CCc4ccccc4)C(=O)O)c3)cc21 (racemic) |  | > 256 | > 256 | 12000 |  |  |  |
| Cn1c(=O)[nH]c2ncc(-c3cccc(C(=O)NCC#N)c3)cc21 |  | > 256 | > 256 | 2100 |  |  |  |
| Cn1c(=O)[nH]c2ncc(-c3cccc(C(=O)NCCCc4cccnc4)c3)cc21 |  | > 256 | > 256 | 510 |  |  |  |
| Cl.Cn1c(=O)[nH]c2ncc(-c3cccc(CN)c3)cc21 |  | > 256 | > 256 | > 200000 |  |  |  |
| Cn1c(=O)[nH]c2ncc(-c3cccc(C(=O)NCCCc4ccccc4)c3)cc21 | > 200000 | > 256 | > 256 | 120 | > 1000 | 43 |  |
| Cn1c(=O)[nH]c2ncc(-c3cccc(C(=O)NCc4nc5ccccc5[nH]4)c3)cc21 |  | > 256 | > 256 | 68000 |  |  |  |
| Cl.Cn1c(=O)[nH]c2ncc(-c3cccc(C(=O)NCCCc4ccc(CN)cc4)c3)cc21 |  | > 256 | > 256 | 3200 |  |  |  |

Source: ChEMBL document CHEMBL1955766, “Structure guided development of novel thymidine mimetics targeting Pseudomonas aeruginosa thymidylate kinase: from hit to lead generation” (J Med Chem, 2012)
